The source made the active and inactive calls. The rule behind the calls is not given here.
Columns and labels:
[1] = biological target: T1, DNA ligase 1 (Homo sapiens, UniProt P18858); experiment: Inhibition of human recombinant DNA ligase 1 by radioactive gel-based ligation assay
Summary of the method: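 A 25-mer and a 5′-[32P]-labeled 18-mer were annealed to a complementary 44-mer to give a centrally nicked duplex. Labeled substrate (0.5 pmol) and hLigI (0.02 pmol) in ligation buffer were incubated with varying inhibitor concentrations for 30 min at 25 °C. Products were resolved on gels, and IC50 was derived from the concentration-dependence.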

[2] = Partition coefficient, log P of the compound; assay type: physicochemical; conditions: octanol/water
[3] = Growth inhibition of human MCF10A cells at 50 uM by MTT assay relative to control; assay type: cell-based; conditions: MCF-10A
[4] = biological target: T1, DNA ligase 1; experiment: Inhibition of human recombinant DNA ligase 1 at 100 uM by fluorescence energy transfer-based DNA joining assay relative to control
Summary of the method: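 Fluorescence energy transfer joining of a nicked DNA substrate (10 pmol) by purified recombinant hLigI (0.25 pmol), run in duplicate with or without 100 µM candidate inhibitor.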

[5] = test system: HCT-116; experiment: Growth inhibition of human HCT116 cells at 50 uM by MTT assay relative to control; assay type: functional, cell-based
[6] = test system: DNA; experiment: Inhibition of ethidium bromide binding to DNA at 100 uM
[7] = biological target: T1, DNA ligase 1; experiment: Inhibition of human recombinant DNA ligase 1 in presence of 0.1% Triton X-100 by fluorescence energy transfer-based DNA joining assay relative to control
[8] = biological target: T1, DNA ligase 1; experiment: Inhibition of human recombinant DNA ligase 1 using nicked DNA substrate by kinetic assay
Summary of the method: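 Initial ligation rates were measured with hLigI (0.05 pmol) and fluorescent nicked DNA substrate (0.5–100 pmol) at various inhibitor concentrations. Ki came from Lineweaver–Burk double-reciprocal plots and curve fitting.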

T1 sequence (P18858 whole entry): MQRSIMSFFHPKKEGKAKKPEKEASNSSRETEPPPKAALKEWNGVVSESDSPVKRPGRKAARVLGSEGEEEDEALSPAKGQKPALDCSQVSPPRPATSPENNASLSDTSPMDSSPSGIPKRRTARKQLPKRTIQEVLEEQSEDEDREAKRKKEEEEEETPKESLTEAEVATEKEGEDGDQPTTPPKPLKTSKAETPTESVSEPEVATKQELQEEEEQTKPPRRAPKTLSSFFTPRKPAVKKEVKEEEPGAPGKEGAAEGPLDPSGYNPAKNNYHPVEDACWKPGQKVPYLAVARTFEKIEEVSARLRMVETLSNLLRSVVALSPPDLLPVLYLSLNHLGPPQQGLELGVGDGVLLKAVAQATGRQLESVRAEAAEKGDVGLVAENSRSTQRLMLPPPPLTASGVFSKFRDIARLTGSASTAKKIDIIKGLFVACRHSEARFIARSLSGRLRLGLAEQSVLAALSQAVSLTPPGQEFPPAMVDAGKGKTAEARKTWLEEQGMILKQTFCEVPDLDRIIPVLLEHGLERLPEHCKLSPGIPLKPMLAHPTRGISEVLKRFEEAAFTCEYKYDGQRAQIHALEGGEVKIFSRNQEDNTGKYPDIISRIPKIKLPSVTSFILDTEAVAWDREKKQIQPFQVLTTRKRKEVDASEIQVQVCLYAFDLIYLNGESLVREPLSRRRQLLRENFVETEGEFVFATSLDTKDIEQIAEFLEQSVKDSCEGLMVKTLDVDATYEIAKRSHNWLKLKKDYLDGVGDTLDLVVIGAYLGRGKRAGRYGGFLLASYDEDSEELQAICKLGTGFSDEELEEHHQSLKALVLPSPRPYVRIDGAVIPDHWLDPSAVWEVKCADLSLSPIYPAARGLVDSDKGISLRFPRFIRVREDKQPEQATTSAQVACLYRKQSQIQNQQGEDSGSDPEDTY

| SMILES | IC50 [1] [µM] | logP [2] | growth inhibition [3] [%] | inhibition [4] [%] | growth inhibition [5] [%] | Activity [6] | Activity [7] | Ki [8] [µM] | inhibition ([7]; concentration not given here) [%] |
| --- | --- | --- | --- | --- | --- | --- | --- | --- | --- |
| Cc1c(Br)cc(NCC(=O)N/N=C\c2cc([N+](=O)[O-])ccc2O)cc1Br | 8 | 4.91 | 70 | 78.3 | 70 | inactive |  |  |  |
| O=C(c1ccc(O)cc1)c1ccccc1O | 25 | 3.04 |  | 50.7 |  |  | Active |  |  |
| O=C1Nc2c(C(=O)O)cccc2C1=O | 4 | 0.24 |  | 59.3 |  |  | Active | 4 |  |
| NS(=O)(=O)c1ccc(CCNC(=O)CCS(=O)(=O)c2ccc(Br)cc2)cc1 | 8 | 1.42 |  | 53.4 |  |  | Active |  |  |
| CSc1ccc(C(=O)O)s1 | 10 | 1.92 |  | 60.5 |  |  | Active |  |  |
| Cc1oc(C(=O)O)cc1CSCc1cc(C(=O)O)c(C)o1 | 0.6 | 1.87 |  | 91 |  |  | Active |  |  |
| O=c1[nH]ncc(N/N=C\c2ccc(O)c([N+](=O)[O-])c2)c1Cl | 12 | 4.84 | 70 | 59.8 | 40 | inactive |  |  |  |
| COc1ccc(-c2cnc3c(O)nc(O)nc3n2)cc1 | 25 | 1.78 | 70 | 52.5 | 40 |  |  |  | 39 |
| O=C(O)CSc1cc(Cl)c2nonc2c1[N+](=O)[O-] | 13 | 2.15 | 40 | 60.6 |  |  | Active |  |  |

Source: ChEMBL document CHEMBL1155879, “Identification and validation of human DNA ligase inhibitors using computer-aided drug design” (J Med Chem, 2008)
